CRFBP-R2 block: blocks CRF-induced signaling of the CRF-BP/CRF-R2 complex. HEK293 CRF-R2/CRF-BP, CRF-induced calcium fluorescence. inhibition, % at 11.8 µM. 0.59% of 350,000 active. AID 588475;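 active = inhibition of the ligand-induced calcium signal above about 50% at the single tested concentration, limit read from the data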
TAAR1 antag: antagonists of human TAAR1; Q96RJ0; CHO RD-HGA16 TAAR1, Fluo-8 calcium fluorescence, antagonist; inhibition, % at 3 µM; 1.5% of 360,000 active; AID 624466;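 active = inhibition above a per-plate cutoff, the mean inhibition of test compounds on that plate plus 3 SD, cut at about 49% in these data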;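 also: 0% = DMSO plus EC80 beta-PEA response and 100% = DMSO alone without agonist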
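Material: RD-HGA16 CHO cells with stable hTAAR1 and Gα16; Dosing: single nominal final test compound concentration of 3 µM; Schedule: seeding 17-24 h prior, 75-min 37 °C, 30-min RT dye loading; Detection: kinetic Fluo-8 calcium fluorescence measurement; Measure: % inhibition from peak post-agonist over basal fluorescence ratio; Benchmarks: vehicle and agonist controls.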
CRFBP-R2 agonist: CRF-BP/CRF-R2 complex agonism. 0.46% of 350,000 active. activation, % at 13.2 µM. HEK293 CRF-R2/CRF-BP, calcium dye fluorescence (FLIPR); percent of saturating CRF peptide response. AID 588473;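 active = activation of at least 50%, plus an integration ratio under a set limit after plate pattern correction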;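 also: plate controls were neutral control wells without compound for no effect and CRF at EC100 for full effect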
TAAR1 agonist: agonists of human TAAR1; 0.99% of 360,000 active; activation, % at 3 µM; Q96RJ0; CHO RD-HGA16 TAAR1, Fluo-8 calcium fluorescence; vehicle wells 0%, saturating PEA agonist 100%;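 active = activation above the mean activation of all test compounds in the run plus 3 SD, cut at about 38% in these data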
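System: CHO RD-HGA16 cells carrying human TAAR1 plus Gα16; Incubation: 17-24 h seeding, 75 min 37 °C dye, 30 min RT; Measured by: Fluo-8 fluorescence, 5 s baseline then 140 s kinetic read; Control set: DMSO and PEA EC100; Replication: single well for each compound.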
TMEM16A inh: inhibitors of mouse TMEM16A calcium-activated chloride channel | Q8BHY3 | HEK293 TMEM16A/YFP iodide influx fluorescence, ionomycin | normalized B-score (activity score, 25-100; higher = stronger inhibition) at 10 µM | 1.2% of 310,000 active | AID 588511;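 active = ratio plate-corrected score three or more library SD toward inhibition, starting fluorescence score within five deviations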;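 also: score derived from kinetic fluorescence span divided by baseline fluorescence per well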
ANO1 activ: mouse TMEM16A channel activation, primary screen. AID 623877. Q8BHY3. 0.3% of 340,000 active. HEK293 TMEM16A/YFP-H148Q/I152L, iodide quench fluorescence; active compounds read low. B-score at 10 µM;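 active = fluorescence-ratio B-score plate-corrected deviation score at least 3 library SD below zero, with starting fluorescence score within 5 deviations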;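 also: channel opened by trigger with iodide after compound preincubation; score built on the fluorescence ratio of max minus min over baseline; more negative score means more quench and so TMEM16A activation or potentiation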
TMEM16A reconf: re-confirmation of mouse TMEM16A chloride channel inhibitors | shares compounds with TMEM16A inh | HEK293 TMEM16A/YFP-H148Q, iodide quench fluorescence; ionomycin added to raise cell calcium | inhibition, % at 10 µM | 39% of 2,300 active | AID 652189;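 active = mean duplicate percent inhibition, scaled so buffer wells are 0 and the reference blocker 100, over three buffer SD above buffer mean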
TMEM16A Ca cntr: counter-screen for TMEM16A inhibitors: effect on calcium mobilization. calcium response (% of ionomycin), % at 10 µM. AID 652231. 2% of 2,300 active. shares compounds with TMEM16A inh. TMEM16A/YFP HEK293, Fluo4 calcium mobilization;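 active = duplicate-averaged calcium signal over 20% of the ionomycin maximum, relative to buffer baseline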;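 also: each well's signal is peak minus trough fluorescence divided by its pre-addition baseline; 0% = buffer wells and 100% = ionomycin wells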
YFP-HEK293 quench: parental YFP-HEK293 iodide quench counter-screen activity; shares compounds with TMEM16A inh; ionomycin; YFP ratio F(max-min)/F0 at 10 µM; 2,300 tested, under 10 active;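 active = yellow fluorescent protein signal ratio exceeding the buffer control mean by over 5 SD of those controls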;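 also: ratio is mean of duplicate wells from kinetic YFP trace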
ClC-1 inh: selectivity of TMEM16A inhibitors: inhibition of rat ClC-1 chloride channel | shares compounds with TMEM16A inh | CHO ClC-1-YFP, iodide influx fluorescence quench; iodide control reads 0, buffer control 100 | ratio percent, % at 10 µM | 2,300 tested, under 10 active;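 active = duplicate-mean ratio percent above the mean of iodide-only control wells, which defines zero, plus 5 of their SD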;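 also: higher percent means stronger block of ClC-1 iodide influx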
* marks the source's active call; other numbers are inactive results; i = inactive; · = no result given. Most compounds without a hit are left out; they make up all but 3.9% or so of the library.

SMILES | CRFBP-R2 block | TAAR1 antag | CRFBP-R2 agonist | TAAR1 agonist | TMEM16A inh | ANO1 activ | TMEM16A reconf | TMEM16A Ca cntr | YFP-HEK293 quench | ClC-1 inh
Nc1cc(S(=O)(=O)N2CCCCC2)ccc1Oc1ccccc1 | 13 | 1 | -1 | 6 | 25* | i | 16%* | i | -1 | -9
CCOC(=O)C1CCCN(c2c(N3CCOCC3)c(=O)c2=O)C1 (stereo not given) | 1 | 4 | 1 | 2 | i | i | · | · | · | ·
CCCCCC[N+](C)(C)CCSSCC[N+](C)(C)CCCCCC | 1 | 1 | -1 | 1 | i | i | · | · | · | ·
O=C(Nc1ccc(S(=O)(=O)Nc2nccs2)cc1)c1ccccc1OC(F)F | -1 | -3 | 1 | 1 | · | i | · | · | · | ·
O=C(O)c1ccc2c(=O)n(Cc3ccccc3)c(SCc3ccc([N+](=O)[O-])cc3)nc2c1 | 4 | -11 | -4 | 2 | 25* | i | 19%* | i | -1.1 | -4
C/C(=N\NC(=S)NCCc1ccccc1)c1ccc(O)cc1O | 2 | 18 | -2 | 20 | 25* | i | 23%* | i | -1.2 | 0
COc1cccc(C(=O)NC2CCN(C(=O)N3CCCCC3)CC2)c1 | -10 | -4 | -1 | 0 | 25* | i | i | i | -1 | -16
C/C(CC1CC2=C(CC1(C)C)C(C)(C)CCC2)=N\NC(N)=S (stereo not given) | -45 | 15 | 6 | 0 | 25* | i | i | 26%* | -1 | -5
CC(C)Cc1csc(NC(=O)c2ccccc2Cl)c1C(=O)O | 4 | -1 | -1 | -1 | i | i | · | · | · | ·
CCOc1ccc(C2C=C(c3ccccc3)Nc3nnnn32)cc1 (stereo not given) | -3 | 7 | 1 | 11 | i | i | · | · | · | ·
CC(=O)c1cccc(NC(=O)COc2nsnc2N2CCOCC2)c1 | 7 | 4 | 2 | 7 | i | i | · | · | · | ·
O=C(C1CCC(=O)N(C2CCCC2)C1)N1CCN(c2ccc(Cl)cc2)CC1 (stereo not given) | -4 | -16 | -2 | 0 | i | i | · | · | · | ·
Clc1ccccc1CSC1=NCCCN1 | -7 | -1 | 1 | 15 | 100* | i | i | i | -1.1 | -11
Cc1ccc(S(=O)(=O)N2CCN(C(=O)CNC(=O)c3ccc(Cl)cc3)CC2)cc1 | 16 | -3 | -10 | -2 | · | i | · | · | · | ·
CC(=O)c1ccc(N2CCN(C(=O)Nc3ccc(C(C)C)cc3)CC2)cc1 | 0 | 26 | 0 | 11 | 100* | i | 29%* | i | -0.94 | -3
CC(=O)NC(Cc1cccc(F)c1)C(=O)NC1CCN(c2ncccc2[N+](=O)[O-])CC1 (stereo not given) | 36 | -10 | 1 | 5 | i | i | · | · | · | ·
COc1ccccc1NC(=O)Cc1csc(NC(=O)c2ccccc2)n1 | 5 | 9 | 1 | 9 | i | i | · | · | · | ·
CC(C(=O)Nc1ccc(Cl)cc1)c1ncc(C(F)(F)F)cc1Cl (stereo not given) | 12 | 13 | -1 | 4 | i | i | · | · | · | ·
COc1cc(NC(=O)c2ccno2)cc(C(=O)Nc2cccc(C(F)(F)F)c2)c1 | -1 | 38 | 0 | 18 | i | i | · | · | · | ·
Cc1oc2cc3oc(=O)c(CCC(=O)NC4CC4)c(C)c3cc2c1C | -7 | 16 | 0 | 1 | 25* | i | i | i | -0.78 | -15
Cc1cc(/C=N/n2cnnc2)c(C)n1-c1ccc(OCc2ccc(Cl)cc2)cc1 | 12 | 47 | -2 | 15 | 100* | i | 24%* | i | -1.1 | -19
COc1ccc(S(=O)(=O)N(C)CC(=O)NCCc2ccccc2)cc1OC | 1 | 3 | -1 | 6 | i | i | · | · | · | ·
COc1ccc(O)c(C(=O)c2coc(=N)c(C(=O)Nc3ccc(SC(F)F)cc3)c2)c1 | 7 | 30 | 11 | 9 | i | i | i | i | -1.1 | -58
Cc1cccc(OCc2nnc(SCC(=O)Nc3ncc(C)s3)o2)c1 | -2 | -3 | -2 | 1 | i | i | · | · | · | ·
Cc1ccc(-n2nnnc2SCc2nnc(-c3ccccc3Br)o2)c(C)c1 | 87* | 17 | -1 | 4 | 100* | i | i | i | -1.1 | -14
SMILES | CRFBP-R2 block | TAAR1 antag | CRFBP-R2 agonist | TAAR1 agonist | TMEM16A inh | ANO1 activ | TMEM16A reconf | TMEM16A Ca cntr | YFP-HEK293 quench | ClC-1 inh
Cc1ccc(NC(=S)NCCc2ccccc2)nc1 | -25 | 2 | 1 | 2 | i | i | · | · | · | ·
CC(C)(C)C1CCc2onc(C(=O)Nc3ccc(F)cc3F)c2C1 (stereo not given) | -95 | -5 | 5 | 2 | 100* | i | i | i | -1 | -4
COC(=O)Cc1ccc(NC(=S)Nc2ccc(N3CCOCC3)cc2)cc1 | 6 | 14 | -3 | 0 | 25* | i | i | i | -0.95 | -10
COc1ccc(CN2CC(C(=O)NCc3ccccn3)CC2=O)cc1 (stereo not given) | 13 | 23 | 4 | 0 | 100* | i | i | i | -1.1 | -20
O=S(=O)(Nc1nc2ccccc2nc1N1CCN(c2ccccc2F)CC1)c1ccc(Cl)cc1 | 35 | -5 | 21 | 3 | 100* | i | 38%* | i | -0.99 | -10
O=[N+]([O-])c1ccc(SCc2c(F)cccc2Cl)nc1 | 0 | 4 | -1 | -2 | 25* | i | 16%* | i | -1 | -7
CC(C)(C)c1ccc(S(=O)(=O)/N=C2\C=C(NS(=O)(=O)c3ccccc3)C(=O)c3ccccc32)cc1 | 11 | -10 | -1 | -3 | 100* | i | 88%* | i | -0.95 | -21
Cc1ccc(-c2cn3nc(C)c(C)nc3n2)cc1 | -24 | 13 | 0 | 2 | i | i | i | i | -1 | -12
CCCCCCc1c(O)c2ccccc2[nH]c1=O | -4 | -16 | 0 | 6 | i | i | · | · | · | ·
O=C(Nc1ccccc1)Nc1ccc(Cl)c(S(=O)(=O)N2CCOCC2)c1 | -2 | 16 | 16 | 33 | 100* | i | 28%* | i | -0.91 | -12
